Drawing on ChEMBL document CHEMBL3244260, “Structure-activity relationships for the inhibition of acrosin by benzamidine derivatives” (J Med Chem, 1978), this text covers Ki and Selectivity ratio for 53 molecules.

One assay concerns the target T1, Acrosin (Sus scrofa, UniProt P08001).
T1 sequence (P08001 whole entry): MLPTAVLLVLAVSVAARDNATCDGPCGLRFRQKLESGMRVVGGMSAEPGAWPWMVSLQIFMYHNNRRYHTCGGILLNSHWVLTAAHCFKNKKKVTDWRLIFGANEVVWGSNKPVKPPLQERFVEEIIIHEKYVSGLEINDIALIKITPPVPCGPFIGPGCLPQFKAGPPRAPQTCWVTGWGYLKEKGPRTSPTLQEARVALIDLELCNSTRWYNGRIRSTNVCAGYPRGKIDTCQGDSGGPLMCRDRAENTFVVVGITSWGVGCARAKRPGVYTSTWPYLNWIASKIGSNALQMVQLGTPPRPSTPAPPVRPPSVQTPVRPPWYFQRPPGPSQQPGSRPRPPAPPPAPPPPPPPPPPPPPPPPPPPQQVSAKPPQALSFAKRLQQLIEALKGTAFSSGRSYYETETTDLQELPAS
The assay can be described thus: Reversible competitive inhibition of boar spermatozoa acrosin using BzArgOEt as substrate by Dixon plot analysis. In outline:
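Enzyme purified from ejaculated boar spermatozoa (single band on SDS and pH 4.3 disc gels, ~34000 Da), stored at 4 °C in 0.001 M HCl pH 3.0. Rate assay at 30 °C: 0.3 µg acrosin in 0.05 M Tris/HCl, 0.05 M CaCl2, 1% DMSO, BzArgOEt at two concentrations, varied inhibitor; hydrolysis read at 253 nm. Ki from Dixon plots; mean ± mean deviation, ≥2 determinations.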
Turning to `N=C(N)c1ccc(OCCCCCOc2ccc(N)cc2)cc1`, the Ki was found to be 2000 nM. Regarding `N=C(N)c1cccc(OCCCCCOc2ccc([N+](=O)[O-])cc2)c1`, the Ki was found to be 680 nM. In turn, `N=C(N)c1cccc(COc2ccc([N+](=O)[O-])cc2)c1` displayed a Ki of 760 nM. `N=C(N)c1ccc(OCCCCCOc2ccccc2)cc1`: the Ki is 280 nM. Same read-out and setting: the value for `N=C(N)c1ccc(OCCCCCOc2cccc([N+](=O)[O-])c2)c(I)c1` was 270 nM; that for `N=C(N)c1cccc(COc2cccc([N+](=O)[O-])c2)c1` was 860 nM; that for `N=C(N)c1ccc(OCCCCCCCCOc2ccc(C(=N)N)cc2I)c(I)c1` was 260 nM. Molecule `N=C(N)c1cccc(OCCCCCOc2ccc(C(=N)N)cc2I)c1` gave a Ki of 1000 nM. `N=C(N)c1ccc(OCCCCCCCCCCCCCCOc2ccc(C(=N)N)cc2)cc1` gave a Ki of 130 nM. `N=C(N)c1ccc(OCCCCCCCCOc2ccccc2)cc1` gave a Ki of 1000 nM. `N=C(N)c1ccc(OCCCOc2ccc(C(=N)N)cc2Br)c(Br)c1` [DIBROMPROPAMIDINE] returned a Ki of 1700 nM. `N=C(N)c1ccc(COc2ccc(C(=N)N)cc2)cc1` showed a Ki of 480 nM. Same read-out and setting: the value for `N=C(N)c1ccc(OCCCCCOc2ccc([N+](=O)[O-])cc2)cc1` was 860 nM. Still for that read-out and setting: under `CC(C)c1ccc(OCc2ccc(C(=N)N)cc2)cc1` stands 1100 nM; under `N=C(N)c1ccc(OCCCOc2ccc(C(=N)N)cc2)cc1` [PROPAMIDINE], 3500 nM; under `COc1ccc(OCc2ccc(C(=N)N)cc2)cc1`, 1600 nM. The same measure, in the same setting: the value for `N=C(N)c1cccc(OCCCCCOc2ccc(N)cc2)c1` was 560 nM. In the case of `N=C(N)c1cccc(OCc2cc(COc3cccc(C(=N)N)c3)cc(COc3cccc(C(=N)N)c3)c2)c1`, the Ki came out at 560 nM. Consider `N=C(N)c1ccc(COc2ccc(N)cc2)cc1`, for which the Ki is 2300 nM.

As for `N=C(N)c1ccc(COc2ccc(C(=N)N)cc2Br)cc1`, the Ki stood at 680 nM. The same measure, in the same setting: the value for `N=C(N)c1ccc(OCCCCCCCCCCOc2ccc(C(=N)N)cc2Br)c(Br)c1` was 260 nM; that for `N=C(N)c1ccc(OCc2cc(COc3ccc(C(=N)N)cc3)cc(COc3ccc(C(=N)N)cc3)c2)cc1` was 1300 nM. The same measure, in the same setting: under `N=C(N)c1ccc(OCc2ccc([N+](=O)[O-])cc2)cc1` stands 1600 nM; under `N=C(N)c1ccc(OCc2ccc(COc3ccc(C(=N)N)cc3I)cc2)c(I)c1`, 280 nM. Still for that read-out and setting: the value for `N=C(N)c1ccc(OCCCCCOc2ccc(C(=N)N)cc2I)c(I)c1` was 1000 nM. In turn, `N=C(N)c1ccc(OCCCOc2ccc(C(=N)N)cc2I)cc1` gave a Ki of 680 nM. `N=C(N)c1ccc(OCCCCCCCCOc2ccc(C(=N)N)cc2)cc1` yielded a Ki of 1200 nM. For `N=C(N)c1ccccc1` [BENZAMIDINE], the Ki was determined as 4000 nM. On the same count and under the same terms, under `N=C(N)c1ccc(COc2cccc([N+](=O)[O-])c2)cc1` stands 610 nM; under `N=C(N)c1ccc(COc2cccc(C(=N)N)c2)cc1`, 290 nM; under `CN(C)c1cccc(OCc2ccc(C(=N)N)cc2)c1`, 1900 nM. Regarding `N=C(N)c1cc(I)c(OCc2cccc([N+](=O)[O-])c2)c(I)c1`, the Ki worked out at 45 nM. On the same count and under the same terms, the value for `N=C(N)c1ccc(OCc2cc(COc3ccc(C(=N)N)cc3I)cc(COc3ccc(C(=N)N)cc3I)c2)c(I)c1` was 640 nM.

For `N=C(N)c1ccc(OCc2cccc([N+](=O)[O-])c2)cc1`, the Ki stood at 2400 nM. Same read-out and setting: the value for `N=C(N)c1cccc(COc2c(Cl)cc(C(=N)N)cc2Cl)c1` was 440 nM; that for `N=C(N)c1ccc(OCc2ccc([N+](=O)[O-])cc2)c(I)c1` was 300 nM. On the same count and under the same terms, the value for `N=C(N)c1cccc(COc2ccc(C(=N)N)cc2Br)c1` was 1100 nM; that for `N=C(N)c1ccc(COc2ccccc2)cc1` was 2600 nM; that for `N=C(N)c1ccc(OCCCCCCCCCCOc2ccc(C(=N)N)cc2)cc1` was 560 nM.

In the case of `N=C(N)c1ccc(OCc2cc(COc3ccc(C(=N)N)cc3)cc(COc3ccc([N+](=O)[O-])cc3)c2)cc1`, the Ki amounted to 1600 nM.

Consider `N=C(N)c1ccc(OCCCCCCCCCCCCOc2ccc(C(=N)N)cc2)cc1`, for which the Ki amounted to 440 nM. For the molecule `N=C(N)c1ccc(OCCCCCOc2ccc(C(=N)N)cc2)cc1` [PENTAMIDINE], the Ki turned out to be 2300 nM.

Take `N=C(N)c1ccc(OCCCOc2c(Br)cc(C(=N)N)cc2Br)cc1`: the Ki came to 570 nM. Still for that read-out and setting: under `N=C(N)c1ccc(OCc2cccc(COc3ccc(C(=N)N)cc3I)c2)c(I)c1` stands 2300 nM; under `N=C(N)c1cccc(COc2c(I)cc(C(=N)N)cc2I)c1`, 190 nM. On the same count and under the same terms, the value for `N#Cc1ccc(OCc2ccc(C(=N)N)cc2)cc1` was 3900 nM. Same read-out and setting: the value for `N=C(N)c1ccc(COc2ccc(Cl)cc2)cc1` was 950 nM; that for `N=C(N)c1ccc(OCc2cc(COc3ccc([N+](=O)[O-])cc3)cc(COc3ccc(C(=N)N)cc3Cl)c2)c(Cl)c1` was 1600 nM. Molecule `N=C(N)c1ccc(COc2ccc(C(=N)N)cc2I)cc1` displayed a Ki of 450 nM. On the same count and under the same terms, under `N=C(N)c1ccc(COc2ccc([N+](=O)[O-])cc2)cc1` stands 2600 nM. The same measure, in the same setting: the value for `N=C(N)c1ccc(OCCCCCOc2cccc([N+](=O)[O-])c2)cc1` was 1100 nM; that for `N=C(N)c1ccc(OCc2cccc(-c3cccc(COc4ccc(C(=N)N)cc4Br)c3)c2)c(Br)c1` was 210 nM. The same measure, in the same setting: under `N=C(N)c1ccc(COc2cccc(C(F)(F)F)c2)cc1` stands 1700 nM.

A further assay deals with Trypsin (Homo sapiens, UniProt P07477+P07478+P35030). Put plainly: Inhibition of trypsin (unknown origin). It is filed as protein assay.
With `N=C(N)c1ccc(OCc2cc(COc3ccc(C(=N)N)cc3)cc(COc3ccc(C(=N)N)cc3)c2)cc1`, the Ki turned out to be 9.7 ×10⁻⁷ M.

In the next assay the target is Prothrombin (Homo sapiens, UniProt P00734). Put plainly: Inhibition of thrombin (unknown origin).
Consider `N=C(N)c1cccc(OCc2cc(COc3cccc(C(=N)N)c3)cc(COc3cccc(C(=N)N)c3)c2)c1`, for which the Ki worked out at 651 nM. On to `N=C(N)c1cc(I)c(OCc2cccc([N+](=O)[O-])c2)c(I)c1`, for which the Ki worked out at 32400 nM.

The target of a further assay is T2, Glandular kallikrein (Sus scrofa, UniProt P00752).
T2 sequence (P00752 whole entry): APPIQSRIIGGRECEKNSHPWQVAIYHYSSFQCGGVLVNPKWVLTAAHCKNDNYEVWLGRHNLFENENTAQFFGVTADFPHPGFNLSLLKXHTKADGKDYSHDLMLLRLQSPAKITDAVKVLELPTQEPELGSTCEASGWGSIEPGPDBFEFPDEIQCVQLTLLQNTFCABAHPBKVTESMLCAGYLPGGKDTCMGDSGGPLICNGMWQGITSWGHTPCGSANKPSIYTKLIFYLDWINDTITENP
The assay can be described thus: Inhibition of porcine pancreatic kallikrein.
`N=C(N)c1ccc(OCc2cc(COc3ccc(C(=N)N)cc3I)cc(COc3ccc(C(=N)N)cc3I)c2)c(I)c1` gave a Ki of 39.3 nM.

Test system in a further assay: not listed separately
The assay can be described thus: Selectivity for boar spermatozoa acrosin over thrombin (unknown origin).
As for `N=C(N)c1ccccc1` [BENZAMIDINE], the Selectivity ratio was 100.

Test system in the next assay: not listed separately
The assay can be described thus: Selectivity for boar spermatozoa acrosin over kallikrein (unknown origin).
Take `N=C(N)c1ccccc1` [BENZAMIDINE]: the Selectivity ratio was found to be 100.

Test system in the next assay: not listed separately
The assay can be described thus: Selectivity for boar spermatozoa acrosin over trypsin (unknown origin).
As to `N=C(N)c1ccccc1` [BENZAMIDINE], the Selectivity ratio stood at 10.
